Test results reported in ChEMBL document CHEMBL4266039, “Overcoming Time-Dependent Inhibition (TDI) of Cytochrome P450 3A4 (CYP3A4) Resulting from Bioactivation of a Fluoropyrimidine Moiety” (J Med Chem, 2018).

test system: not listed separately; experiment: Protein binding in rat plasma; assay type: ADME, cell-free; conditions: read-out: PPB (converted)

Which fraction unbound does the source give for `Cc1nc(N2C[C@H]3C(=O)N(C)C(=N)N[C@@]3(c3cc(-c4cccc(C#N)c4)cs3)C2)nc(C)c1F` here?
Its fraction unbound is 0.003.

test system: Rattus norvegicus; experiment: Anti-alzheimer activity in rat assessed as reduction in amyloid beta40 levels in cerebrospinal fluid at 30 mg/kg, po relative to control; assay type: functional; design: scale not given: the % may be the effect or the level left; conditions: not given

With `COc1nc(N2C[C@H]3C(=O)N(C)C(=N)N[C@@]3(c3cc(-c4cccc(C#N)c4)cs3)C2)ncc1F` as the compound, how does the Activity read?
The Activity was 45%.

With `CCCOc1nc(N2C[C@H]3C(=O)N(C)C(=N)N[C@@]3(c3cc(-c4cccc(C#N)c4)cs3)C2)ncc1F` as the compound, how does the Activity read?
The Activity was 12%.

For `CCOc1nc(N2C[C@H]3C(=O)N(C)C(=N)N[C@@]3(c3cc(-c4cccc(C#N)c4)cs3)C2)ncc1F`, which Activity is on record?
The Activity was 20%.

test system: not listed separately; experiment: Volume of distribution at steady state in Han Wistar rat at 2 mg/kg, iv; assay type: ADME, organism-based; conditions: in vivo, read-out: Vdss
Method in brief: (§1)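 Same Wistar Han rat PK study, intravenous arm at 2 mg/kg. Clearance, Vd,ss and t1/2 were taken from the iv data.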

For `Cc1nc(N2C[C@H]3C(=O)N(C)C(=N)N[C@@]3(c3cc(-c4cccc(C#N)c4)cs3)C2)nc(C)c1F`, which Vd is on record?
Its Vd is 1 L/kg.

test system: not listed separately; experiment: AUC (0 to infinity) in Han Wistar rat at 10 mg/kg, po; assay type: ADME, organism-based; design: dose 10 mg/kg, route oral, time infinity; conditions: in vivo
Method in brief: (§2)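 Wistar Han rats received a single oral dose of 10 mg/kg. AUC(0-∞), Cmax and oral bioavailability (F%) were derived from this oral arm.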

For `Cc1nc(N2C[C@H]3C(=O)N(C)C(=N)N[C@@]3(c3cc(-c4cccc(C#N)c4)cs3)C2)nc(C)c1F`, which AUC(0-inf) is on record?
The AUC(0-inf) was 34 µM·h.

test system: not listed separately; experiment: Half life in Han Wistar rat at 2 mg/kg, iv; assay type: ADME, organism-based; conditions: in vivo; method in brief: as §1

Which half-life does the source give for `Cc1nc(N2C[C@H]3C(=O)N(C)C(=N)N[C@@]3(c3cc(-c4cccc(C#N)c4)cs3)C2)nc(C)c1F` here?
Its half-life is 2.1 h.

test system: not listed separately; experiment: Cmax in Han Wistar rat at 10 mg/kg, po; assay type: ADME, organism-based; design: dose 10 mg/kg, route oral; conditions: in vivo; method in brief: as §2

Which Cmax does the source give for `Cc1nc(N2C[C@H]3C(=O)N(C)C(=N)N[C@@]3(c3cc(-c4cccc(C#N)c4)cs3)C2)nc(C)c1F` here?
Its Cmax is 5.8 µM.

molecular target: Beta-secretase 1 (Homo sapiens, UniProt P56817); experiment: Inhibition of purified human BACE1; conditions: not given
Sequence (P56817 whole entry): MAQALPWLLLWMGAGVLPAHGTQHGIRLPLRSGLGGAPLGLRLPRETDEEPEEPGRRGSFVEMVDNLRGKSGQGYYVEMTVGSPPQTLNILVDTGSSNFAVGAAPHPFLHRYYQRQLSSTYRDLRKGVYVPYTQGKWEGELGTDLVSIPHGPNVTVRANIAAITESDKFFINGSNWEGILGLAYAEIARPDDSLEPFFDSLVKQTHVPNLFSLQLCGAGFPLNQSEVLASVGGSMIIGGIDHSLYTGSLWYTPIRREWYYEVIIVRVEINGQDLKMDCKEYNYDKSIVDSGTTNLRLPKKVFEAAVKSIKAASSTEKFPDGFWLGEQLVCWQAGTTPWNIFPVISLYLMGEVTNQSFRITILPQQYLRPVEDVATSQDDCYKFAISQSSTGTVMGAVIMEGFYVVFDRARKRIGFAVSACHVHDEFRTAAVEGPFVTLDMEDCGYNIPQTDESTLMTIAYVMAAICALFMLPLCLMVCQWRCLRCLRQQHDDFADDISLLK

Which Ki does the source give for `CCCOc1nc(N2C[C@H]3C(=O)N(C)C(=N)N[C@@]3(c3cc(-c4cccc(C#N)c4)cs3)C2)ncc1F` here?
The Ki was 0.001 µM.

With `CN1C(=N)N[C@@]2(c3cc(-c4cccc(C#N)c4)cs3)CN(c3ncc(F)c(N4CCOCC4)n3)C[C@H]2C1=O` as the compound, how does the Ki read?
Its Ki is 0.001 µM.

For `COc1cc(C#N)cc(-c2csc([C@]34CN(c5ncc(F)cn5)C[C@H]3C(=O)N(C)C(=N)N4)c2)c1`, which Ki is on record?
Its Ki is 0.001 µM.

With `CCc1nc(N2C[C@H]3C(=O)N(C)C(=N)N[C@@]3(c3cc(-c4cccc(C#N)c4)cs3)C2)ncc1F` as the compound, how does the Ki read?
The Ki was 0.001 µM.

With `CN1C(=N)N[C@@]2(c3cc(-c4cccc(Cl)c4)cs3)CN(c3ncc(F)cn3)C[C@H]2C1=O` as the compound, how does the Ki read?
The Ki was 0.001 µM.

For `CN1C(=N)N[C@@]2(c3cc(Br)cs3)CN(c3ncc(F)cn3)C[C@H]2C1=O`, which Ki is on record?
The Ki was 0.1 µM.

Which Ki does the source give for `CN1C(=N)N[C@@]2(c3cc(-c4cccc(C#N)c4)cs3)CN(c3ncc(F)c(N4CCCC4)n3)C[C@H]2C1=O` here?
Its Ki is 0.003 µM.

Which Ki does the source give for `CN1C(=N)N[C@@]2(c3cc(-c4ccc(F)c(C#N)c4)cs3)CN(c3ncc(F)cn3)C[C@H]2C1=O` here?
The Ki was 0.004 µM.

For `CN1C(=N)N[C@@]2(c3cc(-c4cc(F)cc(C#N)c4)cs3)CN(c3ncc(F)cn3)C[C@H]2C1=O`, which Ki is on record?
Its Ki is 0.002 µM.

With `Cc1nc(N2C[C@H]3C(=O)N(C)C(=N)N[C@@]3(c3cc(-c4cccc(C#N)c4)cs3)C2)nc(C)c1F` as the compound, how does the Ki read?
Its Ki is 0.001 µM.

Which Ki does the source give for `Cc1nc(N2C[C@H]3C(=O)N(C)C(=N)N[C@@]3(c3cc(-c4cccc(C#N)c4)cs3)C2)ncc1F` here?
The Ki was 0.0007 µM.

For `CN1C(=N)N[C@@]2(c3cc(-c4cc(F)cc(F)c4)cs3)CN(c3ncc(F)cn3)C[C@H]2C1=O`, which Ki is on record?
The Ki was 0.01 µM.

Which Ki does the source give for `COc1nc(N2C[C@H]3C(=O)N(C)C(=N)N[C@@]3(c3cc(-c4cccc(C#N)c4)cs3)C2)nc(C)c1F` here?
Its Ki is 0.0007 µM.

With `CCOc1nc(N2C[C@H]3C(=O)N(C)C(=N)N[C@@]3(c3cc(-c4cccc(C#N)c4)cs3)C2)ncc1F` as the compound, how does the Ki read?
The Ki was 0.001 µM.

For `CN1C(=N)N[C@@]2(c3cc(-c4ccc(Cl)c(C#N)c4)cs3)CN(c3ncc(F)cn3)C[C@H]2C1=O`, which Ki is on record?
The Ki was 0.01 µM.

test system: not listed separately; experiment: Clearance in Han Wistar rat at 2 mg/kg, iv; assay type: ADME, organism-based; conditions: in vivo; method in brief: as §1

With `Cc1nc(N2C[C@H]3C(=O)N(C)C(=N)N[C@@]3(c3cc(-c4cccc(C#N)c4)cs3)C2)nc(C)c1F` as the compound, how does the clearance read?
The clearance was 0.336 L/h/kg.

molecular target: Cytochrome P450 3A4 (Homo sapiens, UniProt P08684); experiment: Inhibition of CYP3A4 in human liver microsomes using testosterone as substrate preincubated for 30 mins followed by substrate/NADPH addition measured after 10 mins by LC-MS/MS analysis; assay type: ADME; conditions: not given
Sequence (P08684 whole entry): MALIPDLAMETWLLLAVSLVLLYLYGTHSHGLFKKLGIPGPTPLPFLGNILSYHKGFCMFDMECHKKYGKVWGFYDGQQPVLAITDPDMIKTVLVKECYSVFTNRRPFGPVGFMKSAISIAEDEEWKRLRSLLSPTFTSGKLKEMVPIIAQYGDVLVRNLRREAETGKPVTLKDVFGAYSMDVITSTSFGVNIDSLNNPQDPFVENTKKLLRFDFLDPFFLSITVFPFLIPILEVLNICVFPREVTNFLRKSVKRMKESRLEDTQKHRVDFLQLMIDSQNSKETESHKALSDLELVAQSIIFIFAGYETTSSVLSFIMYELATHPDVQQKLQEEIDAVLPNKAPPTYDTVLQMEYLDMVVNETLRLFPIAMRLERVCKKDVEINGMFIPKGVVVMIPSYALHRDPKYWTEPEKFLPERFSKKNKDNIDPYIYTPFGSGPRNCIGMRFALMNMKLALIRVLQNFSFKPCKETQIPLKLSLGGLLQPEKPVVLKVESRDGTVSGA

With `CN1C(=O)[C@@H]2CN(c3ccc(F)cc3)C[C@]2(c2cc(-c3cccc(C#N)c3)cs2)N=C1N` as the compound, how does the IC50 read?
The IC50 was > 30 µM.

Which IC50 does the source give for `CN1C(=O)[C@@H]2CN(c3ncccn3)C[C@]2(c2cc(-c3cccc(C#N)c3)cs2)N=C1N` here?
The IC50 was > 30 µM.

With `CCCOc1nc(N2C[C@H]3C(=O)N(C)C(=N)N[C@@]3(c3cc(-c4cccc(C#N)c4)cs3)C2)ncc1F` as the compound, how does the IC50 read?
The IC50 was 1.2 µM.

With `CN1C(=N)N[C@@]2(c3cc(-c4cccc(C#N)c4)cs3)CN(c3ncc(F)c(N4CCOCC4)n3)C[C@H]2C1=O` as the compound, how does the IC50 read?
Its IC50 is > 30 µM.

With `COc1cc(C#N)cc(-c2csc([C@]34CN(c5ncc(F)cn5)C[C@H]3C(=O)N(C)C(=N)N4)c2)c1` as the compound, how does the IC50 read?
The IC50 was 1.6 µM.

Which IC50 does the source give for `CCc1nc(N2C[C@H]3C(=O)N(C)C(=N)N[C@@]3(c3cc(-c4cccc(C#N)c4)cs3)C2)ncc1F` here?
The IC50 was 0.9 µM.

With `CN1C(=N)N[C@@]2(c3cc(-c4cccc(Cl)c4)cs3)CN(c3ncc(F)cn3)C[C@H]2C1=O` as the compound, how does the IC50 read?
The IC50 was 1.2 µM.

With `CN1C(=N)N[C@@]2(c3cc(Br)cs3)CN(c3ncc(F)cn3)C[C@H]2C1=O` as the compound, how does the IC50 read?
The IC50 was 0.9 µM.

For `CN1C(=N)N[C@@]2(c3cc(-c4cccc(C#N)c4)cs3)CN(c3ncc(F)c(N4CCCC4)n3)C[C@H]2C1=O`, which IC50 is on record?
The IC50 was > 30 µM.

For `CN1C(=N)N[C@@]2(c3cc(-c4ccc(F)c(C#N)c4)cs3)CN(c3ncc(F)cn3)C[C@H]2C1=O`, which IC50 is on record?
Its IC50 is 5.7 µM.

Which IC50 does the source give for `CN1C(=N)N[C@@]2(c3cc(-c4cc(F)cc(C#N)c4)cs3)CN(c3ncc(F)cn3)C[C@H]2C1=O` here?
Its IC50 is 1.6 µM.

For `Cc1nc(N2C[C@H]3C(=O)N(C)C(=N)N[C@@]3(c3cc(-c4cccc(C#N)c4)cs3)C2)ncc1F`, which IC50 is on record?
The IC50 was 0.6 µM.

Which IC50 does the source give for `CN1C(=N)N[C@@]2(c3cc(-c4cc(F)cc(F)c4)cs3)CN(c3ncc(F)cn3)C[C@H]2C1=O` here?
Its IC50 is 1 µM.

For `COc1nc(N2C[C@H]3C(=O)N(C)C(=N)N[C@@]3(c3cc(-c4cccc(C#N)c4)cs3)C2)nc(C)c1F`, which IC50 is on record?
Its IC50 is 11 µM.

For `CCOc1nc(N2C[C@H]3C(=O)N(C)C(=N)N[C@@]3(c3cc(-c4cccc(C#N)c4)cs3)C2)ncc1F`, which IC50 is on record?
Its IC50 is 0.7 µM.

For `CN1C(=N)N[C@@]2(c3cc(-c4ccc(Cl)c(C#N)c4)cs3)CN(c3ncc(F)cn3)C[C@H]2C1=O`, which IC50 is on record?
The IC50 was 5.5 µM.

test system: not listed separately; experiment: Oral bioavailability in Han Wistar rat at 10 mg/kg; assay type: ADME, organism-based; conditions: in vivo; method in brief: as §2

Which bioavailability does the source give for `Cc1nc(N2C[C@H]3C(=O)N(C)C(=N)N[C@@]3(c3cc(-c4cccc(C#N)c4)cs3)C2)nc(C)c1F` here?
Its bioavailability is 54%.

test system: Rattus norvegicus; experiment: Anti-alzheimer activity in rat assessed as reduction in amyloid beta40 levels in cerebrospinal fluid at 10 mg/kg, po relative to control; assay type: functional; design: scale not given: the % may be the effect or the level left; conditions: not given

With `CN1C(=N)N[C@@]2(c3cc(-c4cccc(C#N)c4)cs3)CN(c3ncc(F)c(N4CCOCC4)n3)C[C@H]2C1=O` as the compound, how does the Activity read?
The Activity was 17%.

Which Activity does the source give for `CCc1nc(N2C[C@H]3C(=O)N(C)C(=N)N[C@@]3(c3cc(-c4cccc(C#N)c4)cs3)C2)ncc1F` here?
The Activity was 49%.

For `CN1C(=N)N[C@@]2(c3cc(-c4cccc(C#N)c4)cs3)CN(c3ncc(F)c(N4CCCC4)n3)C[C@H]2C1=O`, which Activity is on record?
Its Activity is 2%.

With `Cc1nc(N2C[C@H]3C(=O)N(C)C(=N)N[C@@]3(c3cc(-c4cccc(C#N)c4)cs3)C2)nc(C)c1F` as the compound, how does the Activity read?
The Activity was 54%.

For `Cc1nc(N2C[C@H]3C(=O)N(C)C(=N)N[C@@]3(c3cc(-c4cccc(C#N)c4)cs3)C2)ncc1F`, which Activity is on record?
Its Activity is 38%.
